# Values joined by “and” are separate entries in the source; they are usually repeats but may differ in a detail not shown here. Equal values may be shown once. Active and inactive are the calls of the source.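 The calls were made as follows: active = cell killing with fitted AC50 at or below twice the top valid dose for that sample; inconclusive = flat curve losing 30 to 70% signal, or bad fit; inactive = the rest.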
# Tested on: not listed separately
# Test: viability loss in human kidney cells – cell-based, CellTiter-Glo luminescence, dry powder, set 17, cytotoxicity control, dose response (AID 977615)
# Conditions: HEK293T viability, CellTiter-Glo ATP luminescence, 72 h; at 26 µM (top of the series)
# Summary of the method: (§1)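 Assay system: HEK293T cells. Buffer or medium: DMEM plus 10% FBS. Compound dosing: multi-concentration compound series. Schedule: 24 h attachment, 72 h compound exposure, 37 °C, 5% CO2. Signal: CellTiter-Glo ATP luminescence.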
row,SMILES,"activity change, negative = cytotoxic"
1,C[C@@H](O)C#Cc1ccc2c(c1)O[C@@H](CN(C)Cc1cccnc1)[C@@H](C)CN([C@@H](C)CO)S2(=O)=O,2.11% (inactive)
2,C[C@H]1CN([C@@H](C)CO)S(=O)(=O)c2ccc(Br)cc2O[C@H]1CN(C)Cc1ccc(-c2ccccc2)cc1,-0.919% (inactive)
3,C[C@@H](O)C#Cc1ccc2c(c1)O[C@@H](CN(C)S(=O)(=O)c1ccc(-c3ccccc3)cc1)[C@@H](C)CN([C@@H](C)CO)S2(=O)=O,-12.1% (inactive)
4,CO[C@H]1CN(C)C(=O)c2ccc(NC(=O)c3ccc(F)cc3)cc2OC[C@H](C)N(C(=O)c2ccc(F)cc2)C[C@@H]1C,1.97% (inactive)
5,CNC[C@@H]1Oc2cc(Br)ccc2S(=O)(=O)N([C@@H](C)CO)C[C@@H]1C,-16.1% (inactive)
6,C[C@@H]1CN([C@@H](C)CO)S(=O)(=O)c2ccc(C#C[C@@H](C)O)cc2O[C@@H]1CN(C)Cc1ccc(-c2ccccc2)cc1,-8.45% (inactive)
7,C[C@@H]1CN([C@H](C)CO)S(=O)(=O)c2ccc(C#C[C@@H](C)O)cc2O[C@@H]1CN(C)Cc1ccc(-c2ccccc2)cc1,2.1% (inactive)
8,C[C@@H](O)C#Cc1ccc2c(c1)O[C@@H](CN(C)Cc1ccncc1)[C@@H](C)CN([C@@H](C)CO)S2(=O)=O,-12% (inactive)
9,C[C@@H]1CN([C@H](C)CO)S(=O)(=O)c2ccc(C#C[C@@H](C)O)cc2O[C@H]1CN(C)Cc1ccc(-c2ccccc2)cc1,-10.1% (inactive)
10,C[C@H](O)C#Cc1ccc2c(c1)O[C@H](CN(C)Cc1ccc(-c3ccccc3)cc1)[C@H](C)CN([C@@H](C)CO)S2(=O)=O,-11.3% (inactive)

# Tested on: HEK293T viability, CellTiter-Glo ATP luminescence, 72 h
# Test: as above
# Conditions: not given
# Summary of the method: as §1
row,SMILES,AC50
1,COc1cccc(-c2ccc(CN(C)C[C@@H]3Oc4cc(C#C[C@@H](C)O)ccc4S(=O)(=O)N([C@@H](C)CO)C[C@@H]3C)cc2)c1,884 nM
2,C[C@@H](O)C#Cc1ccc2c(c1)O[C@@H](CN(C)Cc1ccc(-c3ccccc3Cl)cc1)[C@@H](C)CN([C@@H](C)CO)S2(=O)=O,364 nM
3,C[C@H](O)C#Cc1ccc2c(c1)O[C@@H](CN(C)Cc1ccc(-c3ccccc3)cc1)[C@@H](C)CN([C@@H](C)CO)S2(=O)=O,22000 nM
4,C[C@@H](O)C#Cc1ccc2c(c1)O[C@@H](CN(C)Cc1ccc(-c3cccc(Cl)c3)cc1)[C@@H](C)CN([C@@H](C)CO)S2(=O)=O,2080 nM
5,COc1ccccc1-c1ccc(CN(C)C[C@@H]2Oc3cc(C#C[C@@H](C)O)ccc3S(=O)(=O)N([C@@H](C)CO)C[C@@H]2C)cc1,1350 nM
6,C[C@H](CO)N1C[C@H](C)[C@H](CN(C)Cc2ccc(-c3ccccc3)cc2)Oc2cc(C#C[C@@H](C)O)ccc2S1(=O)=O,21700 nM
7,C[C@@H](O)C#Cc1ccc2c(c1)O[C@@H](CN(C)Cc1ccc(-c3ccccc3)cc1)[C@@H](C)CN([C@@H](C)CO)S2(=O)=O,3610 nM and 2940 nM
8,C[C@H](O)C#Cc1ccc2c(c1)O[C@H](CN(C)Cc1ccc(-c3ccccc3)cc1)[C@@H](C)CN([C@@H](C)CO)S2(=O)=O,7120 nM
9,COc1ccc(-c2ccc(CN(C)C[C@@H]3Oc4cc(C#C[C@@H](C)O)ccc4S(=O)(=O)N([C@@H](C)CO)C[C@@H]3C)cc2)cc1,1580 nM
10,Cc1cccc(-c2ccc(CN(C)C[C@@H]3Oc4cc(C#C[C@@H](C)O)ccc4S(=O)(=O)N([C@@H](C)CO)C[C@@H]3C)cc2)c1,1530 nM
11,Cc1ccc(-c2ccc(CN(C)C[C@@H]3Oc4cc(C#C[C@@H](C)O)ccc4S(=O)(=O)N([C@@H](C)CO)C[C@@H]3C)cc2)cc1,1540 nM
12,COc1ccc(-c2ccc3c(c2)O[C@@H](CN(C)Cc2ccc(-c4ccccc4)cc2)[C@@H](C)CN([C@@H](C)CO)S3(=O)=O)cc1,> 52000 nM (inactive)
13,C[C@@H](O)C#Cc1ccc2c(c1)O[C@H](CN(C)Cc1ccc(-c3ccccc3)cc1)[C@@H](C)CN([C@@H](C)CO)S2(=O)=O,25900 nM
14,C[C@@H](O)C#Cc1ccc2c(c1)O[C@@H](CN(C)Cc1ccc(-c3ccc(Cl)cc3)cc1)[C@@H](C)CN([C@@H](C)CO)S2(=O)=O,1260 nM
15,C[C@H]1CN([C@@H](C)CO)S(=O)(=O)c2ccc(C#CC(C)(C)O)cc2O[C@H]1CN(C)Cc1ccc(-c2ccccc2)cc1,18000 nM
16,Cc1ccccc1-c1ccc(CN(C)C[C@@H]2Oc3cc(C#C[C@@H](C)O)ccc3S(=O)(=O)N([C@@H](C)CO)C[C@@H]2C)cc1,1890 nM
17,C[C@H](O)C#Cc1ccc2c(c1)O[C@@H](CN(C)Cc1ccc(-c3ccccc3)cc1)[C@H](C)CN([C@H](C)CO)S2(=O)=O,26100 nM
